The results in this text go back to ChEMBL document CHEMBL5316309, “Discovery of BAY-390, a Selective CNS Penetrant Chemical Probe as Transient Receptor Potential Ankyrin 1 (TRPA1) Antagonist” (J Med Chem, 2023).

SMILES strings stand for the structures.

The target in data set [1] is Transient receptor potential cation channel subfamily A member 1 (Rattus norvegicus, UniProt Q6RI86). As to the kind of experiment: Antagonist activity at rat TRPA1 channel expressed in CHO-K1 cells tagged with GCaMP6 by measuring calcium flux measured after 10 mins by FLIPR tetra analysis. The data set is classed as cell-based. (In general: Calcium assays in cells follow changes in intracellular calcium, usually with a dye or a luminescent sensor.)
Transient receptor potential cation channel subfamily A member 1 (Rattus norvegicus, UniProt Q6RI86), sequence (Q6RI86 whole entry): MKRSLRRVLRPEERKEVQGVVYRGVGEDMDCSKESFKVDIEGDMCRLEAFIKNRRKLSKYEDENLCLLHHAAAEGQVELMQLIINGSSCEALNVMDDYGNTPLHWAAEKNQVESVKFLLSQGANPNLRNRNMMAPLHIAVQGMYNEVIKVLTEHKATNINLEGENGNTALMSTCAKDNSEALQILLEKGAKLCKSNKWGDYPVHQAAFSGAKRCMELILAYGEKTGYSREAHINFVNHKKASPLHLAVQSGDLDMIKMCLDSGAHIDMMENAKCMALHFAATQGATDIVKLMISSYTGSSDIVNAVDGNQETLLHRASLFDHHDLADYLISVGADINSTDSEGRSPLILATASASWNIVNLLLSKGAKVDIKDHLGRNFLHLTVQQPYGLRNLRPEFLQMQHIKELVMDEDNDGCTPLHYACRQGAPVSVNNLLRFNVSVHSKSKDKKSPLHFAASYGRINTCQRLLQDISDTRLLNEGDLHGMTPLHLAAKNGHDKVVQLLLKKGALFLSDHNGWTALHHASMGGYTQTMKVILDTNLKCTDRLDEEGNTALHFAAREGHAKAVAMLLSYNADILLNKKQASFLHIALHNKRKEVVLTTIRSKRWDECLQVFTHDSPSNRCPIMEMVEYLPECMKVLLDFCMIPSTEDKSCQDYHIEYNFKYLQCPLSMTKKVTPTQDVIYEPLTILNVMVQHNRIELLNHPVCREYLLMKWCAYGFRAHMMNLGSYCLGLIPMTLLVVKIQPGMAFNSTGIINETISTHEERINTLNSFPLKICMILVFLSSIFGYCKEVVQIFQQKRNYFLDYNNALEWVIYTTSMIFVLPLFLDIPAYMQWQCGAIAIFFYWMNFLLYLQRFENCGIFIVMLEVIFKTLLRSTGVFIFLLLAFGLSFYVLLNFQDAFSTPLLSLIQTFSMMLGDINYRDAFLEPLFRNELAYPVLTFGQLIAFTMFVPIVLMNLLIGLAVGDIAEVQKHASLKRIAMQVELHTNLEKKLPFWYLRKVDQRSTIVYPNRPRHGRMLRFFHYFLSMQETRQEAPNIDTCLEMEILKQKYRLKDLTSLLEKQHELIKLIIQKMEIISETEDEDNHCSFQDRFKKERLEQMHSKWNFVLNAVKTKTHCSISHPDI

The target in data set [2] is T1, Transient receptor potential cation channel subfamily A member 1 (Homo sapiens, UniProt O75762). As to the kind of experiment: Antagonist activity at human wildtype TRPA1 channel expressed in CHO-K1 cells tagged with GCaMP6 by measuring calcium flux measured after […] by FLIPR tetra analysis. The class given is cell-based.
T1 sequence (O75762 whole entry): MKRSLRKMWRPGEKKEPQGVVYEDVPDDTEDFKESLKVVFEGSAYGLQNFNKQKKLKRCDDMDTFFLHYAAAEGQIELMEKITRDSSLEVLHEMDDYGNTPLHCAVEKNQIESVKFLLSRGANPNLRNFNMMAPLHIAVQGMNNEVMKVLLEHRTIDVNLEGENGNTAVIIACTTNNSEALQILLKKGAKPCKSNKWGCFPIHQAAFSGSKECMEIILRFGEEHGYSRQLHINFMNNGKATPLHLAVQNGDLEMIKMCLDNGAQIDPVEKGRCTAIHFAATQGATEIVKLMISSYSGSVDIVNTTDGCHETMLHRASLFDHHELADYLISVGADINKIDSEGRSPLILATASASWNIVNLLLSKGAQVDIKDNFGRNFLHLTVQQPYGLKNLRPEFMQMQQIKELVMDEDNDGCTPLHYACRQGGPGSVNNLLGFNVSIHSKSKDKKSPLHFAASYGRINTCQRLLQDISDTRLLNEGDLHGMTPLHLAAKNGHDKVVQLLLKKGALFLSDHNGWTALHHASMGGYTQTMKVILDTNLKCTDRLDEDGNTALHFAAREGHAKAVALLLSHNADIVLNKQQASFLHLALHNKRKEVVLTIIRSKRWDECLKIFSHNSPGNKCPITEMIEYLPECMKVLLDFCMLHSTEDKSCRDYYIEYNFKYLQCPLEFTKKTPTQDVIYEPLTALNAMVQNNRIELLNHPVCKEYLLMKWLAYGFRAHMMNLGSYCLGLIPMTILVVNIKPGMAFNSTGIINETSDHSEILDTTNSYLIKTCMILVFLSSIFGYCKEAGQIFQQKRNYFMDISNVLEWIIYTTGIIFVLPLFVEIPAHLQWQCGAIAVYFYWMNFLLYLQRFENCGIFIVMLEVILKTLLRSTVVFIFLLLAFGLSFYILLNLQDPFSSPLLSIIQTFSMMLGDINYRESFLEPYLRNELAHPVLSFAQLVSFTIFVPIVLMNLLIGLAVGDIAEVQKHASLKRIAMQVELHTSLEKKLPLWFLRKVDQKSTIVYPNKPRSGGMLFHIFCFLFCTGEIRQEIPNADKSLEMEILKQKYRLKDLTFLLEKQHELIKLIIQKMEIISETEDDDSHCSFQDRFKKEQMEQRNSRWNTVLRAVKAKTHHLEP
For data set [3], the target named is T1, Transient receptor potential cation channel subfamily A member 1. As to the kind of experiment: Antagonist activity at human TRPA1 channel expressed in CHO-K1 cells tagged with GCaMP6 by measuring calcium flux measured after 10 mins by FLIPR tetra analysis. The data set is classed as cell-based.
The next data set concerns Rattus norvegicus. As to the kind of experiment: Antiallodynic activity against spinal nerve ligation neuropathic pain Sprague-Dawley rat model assessed as paw withdrawal threshold administered at 30 mg/kg, po bid post SNL surgery. Particulars: time <= 10.0 day, TDE = time-dependent effect. The class given is functional, organism-based. In short, it runs like this:
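Male Sprague Dawley rats, 100–120 g, had spinal nerve ligation under isoflurane. Oral dosing b.i.d. on days 15–24 post surgery in DMSO/Solutol/water 10/40/50 at 5 mL/kg; gabapentin 30 mg/kg q.d. as control. Von Frey up-and-down thresholds, blinded, on both hind paws at day 11 (baseline) and days 15, 18, 21, 24, 2 h after morning dose. Kruskal–Wallis with Dunn versus vehicle.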

The nature of data set [4]: Mutagenecity in Salmonella typhimurium by Ames test. The data set is classed as toxicity. Particulars: salmonella sp.
A short description of data set [5]: Lipophilicity, logD of compound. The class given is physicochemical. The settings on record: octanol/water.

Usually IC50 stands for the concentration that gives 50% inhibition. Consider `O[C@]1(C(F)(F)F)CCCC[C@H]1Nc1ccccc1` (racemic), for which the IC50 in data set [1] turned out to be 2300 nM.

As to `COCCCOc1cccc([C@H]2NC(=S)Nc3c2oc2ncccc32)c1`, the IC50 in data set [2] came out at 67 nM.

`Cc1ccc(CC2C(C)(C)CCCC2(O)C(F)(F)F)cc1` (mixture of isomers): the figures for the 50% inhibitory concentration (IC50) in data set [3] and in data set [1] were 1270 nM and above 12500 nM, respectively.

On to `Cc1cc2[nH]ncc2cc1-c1ccccc1C(F)(F)F`, for which the IC50 in data set [2] is 14 nM.

With `NCC1(CC(=O)O)CCCCC1`, the Activity result in the data set on Rattus norvegicus is “Tde”.

`O[C@]1(C(F)(F)F)CCCC[C@H]1Nc1ccc(Cl)c(F)c1`: the Activity entry in data set [4] was “Non-Toxic”. For the same molecule, the IC50 in data set [1] stood at 200 nM.

As for `C[C@@H](C(=O)Nc1ccnc(-c2cnc(N3CCC[C@H]3C(F)(F)F)nc2)n1)n1cnc2c1c(=O)n(C)c(=O)n2C`, the IC50 in data set [2] is 64 nM.

Take `O[C@]1(C(F)(F)F)CCCC[C@H]1Cc1cncc(Cl)c1`: in data set [1], the half-maximal inhibitory concentration (IC50) was above 25000 nM.

For the molecule `O[C@]1(C(F)(F)F)CCCC[C@H]1Nc1ccc(Cl)cc1`, the Activity result in data set [4] is on record as “Toxic”. Further, the IC50 in data set [1] was 118 nM.

In general, logD refers to the decadic logarithm of the distribution of all forms, ionised or not, between an organic phase and buffer at a given pH. A low value points to a more hydrophilic compound. The molecule `O[C@]1(C(F)(F)F)CCCC[C@H]1Oc1ccc(F)cc1` showed a logD in data set [5] of 3.5. Moreover, the IC50 in data set [1] stood at 120 nM.

With `O[C@]1(C(F)(F)F)CCCC[C@H]1Nc1ccc(F)c(Cl)c1`, the Activity entry in data set [4] is on record as “Non-Toxic”. The molecule also showed a logD in data set [5] of 3.4. The IC50 in data set [1] turned out to be 680 nM.

For the molecule `O[C@]1(C(F)(F)F)CCCC[C@H]1Nc1cccc(F)c1`, the Activity result in data set [4] is listed as “Non-Toxic”. The IC50 in data set [1] amounted to 950 nM.

As to `O[C@]1(C(F)(F)F)CCCC[C@H]1Nc1ccc(F)cn1`, in data set [4], the Activity entry is “Non-Toxic”. Also, in data set [1], the IC50 was 6300 nM.

For the molecule `N#Cc1cc(C[C@@H]2CCCC[C@]2(O)C(F)(F)F)cs1`, the logD in data set [5] amounted to 3.2. The IC50 in data set [1] was found to be 620 nM.

For `O[C@]1(C(F)(F)F)CCCC[C@H]1Nc1ccc(Cl)c(Cl)c1`, the Activity result in data set [4] is recorded as “Non-Toxic”. In data set [5], this molecule came in with a logD of 3.8. The IC50 in data set [1] came out at 650 nM.

For the molecule `Cn1c(=O)c2c(CC(=O)Nc3nc(-c4ccc(F)c(C(F)(F)F)c4F)cs3)csc2n(C)c1=O`, the IC50 in data set [2] is 6800 nM.

In data set [5], `O=C1c2ccc(F)cc2CN1[C@@H]1CCCC[C@]1(O)C(F)(F)F` displayed a logD of 2.6.

Take `CC1(C)CCCC(O)(C(F)(F)F)C1Cc1ccc(Cl)cc1` (mixture of isomers): the IC50 in data set [3] is 340 nM; in data set [1] it was 11500 nM.

Take `O[C@]1(C(F)(F)F)CCCC[C@H]1N1CCc2cc(F)ccc21`: in data set [5], the logD turned out to be 3.9. For the same molecule, the IC50 in data set [1] came to 10000 nM.

Consider `CC1(C)CCCC(O)(C(F)(F)F)C1Cc1cccc(C#N)c1` (mixture of isomers), for which the figures for the IC50 in data set [3] and in data set [1] were 5550 nM and 13000 nM, respectively.

For the molecule `COc1cc(N[C@@H]2CCCC[C@]2(O)C(F)(F)F)ccc1F` [BAY-9897], the Activity result in data set [4] is reported as “Non-Toxic”. The IC50 in data set [3] and in data set [1] was above 25000 nM in each case.

Regarding `O[C@]1(C(F)(F)F)CCCC[C@H]1Cc1ccc(Cl)nc1`, the logD in data set [5] was determined as 3. Also, the IC50 in data set [1] came out at 2400 nM.

Regarding `CC1(C)CCCC(O)(C(F)(F)F)C1Cc1cccc(F)c1` (mixture of isomers), the IC50 stood at 750 nM in data set [3] and 3800 nM in data set [1].

Turning to `OC(F)(F)[C@@]1(O)CCCC[C@H]1Cc1c[nH]c2ccccc12` (racemic), in data set [5], the logD turned out to be 3.3.

With `COCCN(c1ccc(F)cc1)[C@@H]1CCCC[C@]1(O)C(F)(F)F` (racemic), in data set [5], the pH-dependent lipophilicity (logD) was 3.8. The IC50 in data set [1] worked out at 3800 nM.

`O[C@]1(C(F)(F)F)CCCC[C@H]1Cc1ncc(Cl)s1`: the concentration for half-maximal inhibition (IC50) in data set [1] came out at 1200 nM.

Consider `C#CC(CC)(CC)NC(=O)c1cccnc1NC1CC(F)(F)C1`, for which the IC50 in data set [2] was 1 nM.

In turn, `CN([C@@H]1CCCC[C@]1(O)C(F)(F)F)S(=O)(=O)c1ccc(F)cc1` gave a logD in data set [5] of 3.1. Besides, in data set [1], the IC50 worked out at 16000 nM.

`CN(c1ccc(F)cc1)[C@@H]1CCCC[C@]1(O)C(F)(F)F` registered a logD in data set [5] of 3.9. For the same molecule, the IC50 in data set [1] was determined as 21000 nM.

In the case of `N#Cc1ccc(N[C@@H]2CCCC[C@]2(O)C(F)(F)F)cc1`, the Activity entry in data set [4] was “Non-Toxic”. Moreover, the IC50 in data set [1] was determined as 1300 nM.

Regarding `CC1(C)CCCC(O)(C(F)(F)F)C1Cc1ccc(F)cc1F` (mixture of isomers), the IC50 is 1000 nM in data set [3] and above 10000 nM in data set [1].

Turning to `O=C(N[C@@H]1CCCC[C@]1(O)C(F)(F)F)c1ccc(F)cc1`, in data set [1], the IC50 is 15000 nM.

`O[C@]1(C(F)(F)F)CCCC[C@H]1Cc1csc(Cl)c1`: in data set [5], the logD is 4.3. The IC50 in data set [1] is 130 nM.

On to `O[C@@]1(C(F)(F)F)CCCC[C@@H]1Cc1ccc(F)cc1`, for which, in data set [5], the logD worked out at 3.8.

On to `COc1ccc(CC2C(C)(C)CCCC2(O)C(F)(F)F)cc1` (mixture of isomers), for which the IC50 in data set [3] and in data set [1] was above 12500 nM in each case.

Turning to `O[C@]1(C(F)(F)F)CCCC[C@H]1Cc1ccc(Cl)cn1`, the half-maximal inhibitory concentration (IC50) in data set [1] was above 25000 nM.

Consider `N#Cc1ccc(NC2CCCCC2(O)C(F)(F)F)cc1C(F)(F)F` (racemic), for which the Activity entry in data set [4] is reported as “Non-Toxic”. The IC50 in data set [3] was 19000 nM; in data set [1], above 25000 nM.

With `CC1(C)CCCC(O)(C(F)(F)F)C1Cc1ccc(C#N)cc1` (mixture of isomers), the IC50 was 390 nM in data set [3] and 7570 nM in data set [1].

As to `O[C@]1(C(F)(F)F)CCCC[C@H]1Cc1ccncc1`, in data set [1], the IC50 turned out to be 5300 nM.
